Source: ChEMBL document CHEMBL1157749, “Novel N2-substituted pyrazolo[3,4-d]pyrimidine adenosine A3 receptor antagonists: inhibition of A3-mediated human glioblastoma cell proliferation” (J Med Chem, 2010)
The source made the active and inactive calls. The calls are words filed in the database; no cut-off is given here.

Key:
[1] = target: T1, Adenosine receptor A1 (Homo sapiens, UniProt P30542); test: Displacement of [3H]DPCPX from human adenosine A1 receptor expressed in CHO cells; type: cell-based
T1 sequence (P30542 whole entry): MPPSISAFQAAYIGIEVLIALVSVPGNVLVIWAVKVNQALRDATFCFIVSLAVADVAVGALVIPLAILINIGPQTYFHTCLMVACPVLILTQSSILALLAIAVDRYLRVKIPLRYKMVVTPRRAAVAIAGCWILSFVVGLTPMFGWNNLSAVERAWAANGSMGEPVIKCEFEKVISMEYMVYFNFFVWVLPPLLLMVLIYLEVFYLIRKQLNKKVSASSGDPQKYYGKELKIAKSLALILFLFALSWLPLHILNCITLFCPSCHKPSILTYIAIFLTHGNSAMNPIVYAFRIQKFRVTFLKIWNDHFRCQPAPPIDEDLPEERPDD

[2] = target: T2, Adenosine deaminase (Bos taurus) (UniProt P56658); test: Inhibition of bovine spleen adenosine deaminase at 10 uM after 2 mins by spectrophotometry
T2 sequence (whole entry): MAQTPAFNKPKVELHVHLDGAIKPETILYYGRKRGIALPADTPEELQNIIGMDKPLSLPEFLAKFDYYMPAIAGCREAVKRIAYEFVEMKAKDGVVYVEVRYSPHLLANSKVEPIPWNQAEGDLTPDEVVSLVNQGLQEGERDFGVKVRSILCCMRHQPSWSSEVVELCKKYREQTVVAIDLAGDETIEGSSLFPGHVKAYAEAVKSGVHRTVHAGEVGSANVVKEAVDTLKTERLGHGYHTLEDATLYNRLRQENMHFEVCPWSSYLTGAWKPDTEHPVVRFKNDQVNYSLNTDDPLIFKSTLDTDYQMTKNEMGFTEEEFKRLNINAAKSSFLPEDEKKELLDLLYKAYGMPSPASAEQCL
How it was run: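 Bovine spleen ADA at 0.3 nM with 50 μM adenosine in 50 mM potassium phosphate, pH 7.2, at 30 °C. Inhibitor is tested at 10 μM with final DMSO ≤4%. Deamination is followed as the change in A262 over 2 min, against a substrate-free blank.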

[3] = target: T3, Adenosine receptor A3 (Homo sapiens, UniProt P0DMS8); test: biochemical; type: cell-based, CHO
T3 sequence (P0DMS8 whole entry): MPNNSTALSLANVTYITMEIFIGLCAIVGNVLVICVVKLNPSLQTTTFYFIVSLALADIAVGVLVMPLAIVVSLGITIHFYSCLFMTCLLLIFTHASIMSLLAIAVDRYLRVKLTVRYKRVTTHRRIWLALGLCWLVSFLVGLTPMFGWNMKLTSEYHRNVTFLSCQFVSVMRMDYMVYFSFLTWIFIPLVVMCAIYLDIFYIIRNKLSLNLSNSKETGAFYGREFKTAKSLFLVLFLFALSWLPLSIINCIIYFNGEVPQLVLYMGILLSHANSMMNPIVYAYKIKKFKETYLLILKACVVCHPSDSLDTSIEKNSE

[4] = target: Adenosine receptor A2a (Homo sapiens, UniProt P29274); test: biochemical; type: cell-based, CHO
Chain of Adenosine receptor A2a (P29274 whole entry): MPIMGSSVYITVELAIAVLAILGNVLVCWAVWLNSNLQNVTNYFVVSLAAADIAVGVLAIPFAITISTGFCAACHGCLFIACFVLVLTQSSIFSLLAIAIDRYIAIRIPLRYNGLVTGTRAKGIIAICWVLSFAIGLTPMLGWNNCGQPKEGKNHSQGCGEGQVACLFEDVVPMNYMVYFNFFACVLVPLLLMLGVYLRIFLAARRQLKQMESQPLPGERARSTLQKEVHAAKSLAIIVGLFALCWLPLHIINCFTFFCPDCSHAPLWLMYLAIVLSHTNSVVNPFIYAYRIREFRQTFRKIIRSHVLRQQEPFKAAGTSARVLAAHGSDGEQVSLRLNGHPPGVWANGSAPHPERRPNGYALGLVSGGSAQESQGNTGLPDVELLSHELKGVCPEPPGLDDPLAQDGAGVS

[5] = target: T3, Adenosine receptor A3; test: Antagonist activity human recombinant adenosine A3 receptor expressed in CHO cells assessed as blockade of NECA-mediated inhibition of forskolin-stimulated [3H]cAMP production treated 15 mins before NECA challenge measured after 30 mins by liquid scintillation spectrometry; type: functional, cell-based
How it was run: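 hA3-expressing CHO cells are pre-incubated 15 min at 37 °C with ADA 1 U/mL and Ro 20-1724 20 μM. […] HCl lysates are assayed for cAMP by [3H]cAMP/binding-protein competition with scintillation read-out. IC50 is reported as mean ± SEM of four experiments in triplicate.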

[6] = target: T4, Adenosine receptor A2b (Homo sapiens, UniProt P29275); test: Antagonist activity human recombinant adenosine A2B receptor expressed in CHO cells assessed as inhibition of NECA-mediated [3H]cAMP accumulation treated 15 mins before NECA challenge measured after 30 mins by liquid scintillation spectrometry; type: functional, cell-based
T4 sequence (P29275 whole entry): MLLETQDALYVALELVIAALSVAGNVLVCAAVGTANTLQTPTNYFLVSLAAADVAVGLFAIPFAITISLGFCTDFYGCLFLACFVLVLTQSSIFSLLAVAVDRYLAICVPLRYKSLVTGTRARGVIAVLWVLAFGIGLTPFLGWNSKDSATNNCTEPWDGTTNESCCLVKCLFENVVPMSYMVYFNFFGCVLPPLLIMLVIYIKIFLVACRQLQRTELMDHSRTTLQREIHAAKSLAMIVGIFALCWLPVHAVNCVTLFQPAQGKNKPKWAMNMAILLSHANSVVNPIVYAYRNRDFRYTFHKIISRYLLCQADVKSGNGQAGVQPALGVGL
How it was run: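 CHO cells stably expressing hA2B are pre-incubated 15 min at 37 °C in DMEM with ADA 1 U/mL and Ro 20-1724 20 μM. […] Cells are lysed in 0.4 N HCl. cAMP is measured by [3H]cAMP competition with bovine adrenal binding protein (150 min, 0 °C), with filtration and scintillation counting. Mean ± SEM, four experiments in triplicate.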

[7] = target: T5, Mitogen-activated protein kinase; ERK1/ERK2 (Homo sapiens) (UniProt P27361+P28482); test: Modulation of ERK1/2 phosphorylation in human U87MG cells at 0.25 to 10 nM after 30 mins by ELISA; type: cell-based; settings: U-87MG ATCC
T5 sequence (P27361 whole entry, looked up): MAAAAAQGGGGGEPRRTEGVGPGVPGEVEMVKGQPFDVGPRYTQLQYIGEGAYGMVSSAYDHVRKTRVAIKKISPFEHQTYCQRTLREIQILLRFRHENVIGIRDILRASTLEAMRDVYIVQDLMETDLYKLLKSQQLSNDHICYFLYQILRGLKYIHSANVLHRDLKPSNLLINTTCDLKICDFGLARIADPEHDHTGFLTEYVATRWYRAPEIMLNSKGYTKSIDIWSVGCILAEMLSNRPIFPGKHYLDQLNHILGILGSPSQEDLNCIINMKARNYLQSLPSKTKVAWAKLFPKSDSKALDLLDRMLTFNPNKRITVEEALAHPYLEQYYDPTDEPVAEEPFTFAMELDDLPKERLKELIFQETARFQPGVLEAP
T5 sequence (P28482 whole entry, looked up): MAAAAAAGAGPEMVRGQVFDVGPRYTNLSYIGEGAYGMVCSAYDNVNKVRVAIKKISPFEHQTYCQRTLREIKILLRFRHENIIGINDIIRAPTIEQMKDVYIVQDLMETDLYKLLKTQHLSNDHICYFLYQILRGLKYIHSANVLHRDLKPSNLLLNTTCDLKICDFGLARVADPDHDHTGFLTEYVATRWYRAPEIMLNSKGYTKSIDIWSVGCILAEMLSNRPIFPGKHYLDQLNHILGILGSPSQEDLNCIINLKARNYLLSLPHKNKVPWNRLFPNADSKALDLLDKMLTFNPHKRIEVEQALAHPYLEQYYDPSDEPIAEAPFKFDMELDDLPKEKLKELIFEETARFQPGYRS

[8] = target: T3, Adenosine receptor A3; test: Antagonist activity at adenosine A3 receptor in human U87MG cells assessed as inhibition of Cl-IB-MECA-mediated ERK1/2 phosphorylation after 30 mins by ELISA; type: functional, cell-based, U-87MG ATCC
[9] = tested on: U-87 MG; test: Inhibition of IBMECA-mediated human U87MG cell proliferation after 48 hrs by trypan blue exclusion assay; type: functional, cell-based, U-87MG ATCC
How it was run: (§1)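 U87MG cells in RPMI/10% FBS are arrested in G1 (0.5% FBS, 48 h). They are then treated 48 h with Cl-IB-MECA 100 nM or IB-MECA 12 nM, with or without antagonist at 0.1–10 nM or 0.01–5 nM. Live cells are counted by 0.4% trypan blue exclusion in a haemocytometer and expressed as % of control, mean ± SEM.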

[10] = tested on: U-87 MG; test: Inhibition of Cl-IB-MECA-mediated human U87MG cell proliferation after 48 hrs by trypan blue exclusion assay; type: functional, cell-based, U-87MG ATCC; how it was run: as §1
[11] = tested on: U-87MG ATCC; test: Antiproliferative activity against human U87MG cell proliferation at 0.1 to 10 nM after 48 hrs by trypan exclusion assay; type: functional, cell-based; how it was run: as §1
[12] = Octanol-water partition coefficient, log P of the compound; type: physicochemical
[13] = target: T1, Adenosine receptor A1; test: Inhibition of human adenosine A1 receptor
How it was run: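 Displacement binding using membranes (30 μg protein) from CHO cells stably expressing human A1 receptor. […] Six compound concentrations were tested, in DMSO ≤2% final. Nonspecific binding was defined with 50 μM RPIA. IC50 was converted to Ki by Cheng-Prusoff; at least three determinations.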

[14] = target: T6, Adenosine receptor A3 (Homo sapiens) (UniProt P0DMS8); test: Induction of adenosine A3 receptor-mediated ERK1/2 phosphorylation in human U87MG cells at 100 nM by ELISA; type: cell-based; settings: U-87MG ATCC, TDE = time-dependent effect
T6 sequence (whole entry): T3 sequence (P0DMS8 whole entry)
How it was run: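 Time course in U87MG cells given 100 nM Cl-IB-MECA for 5–120 min. Phospho-ERK1/2 is read by colorimetric cell-based ELISA after fixation, with crystal violet cell-number correction. Results are % of control cells, mean ± SEM, Student t test.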

[15] = tested on: U-87MG ATCC; test: Antiproliferative activity against human U87MG cell proliferation at 0.01 to 5 nM after 48 hrs by trypan exclusion assay; type: functional, cell-based; how it was run: as §1
[16] = target: T5, Mitogen-activated protein kinase; ERK1/ERK2 (Homo sapiens); test: Modulation of ERK1/2 phosphorylation in human U87MG cells at 0.05 to 1 nM after 30 mins by ELISA; type: cell-based; settings: U-87MG ATCC

Compound	Ki [1]	inhibition [2]	Ki [3]	Ki [4]	further results
Nc1nc(-c2ccccc2)nc2nn(CCc3ccccc3)cc12	2500 nM	inactive	503 nM	1000 nM	–
O=C(Nc1ccccc1)Nc1nc(-c2ccccc2)nc2nn(CCc3ccccc3)cc12	1700 nM	–	36.3 nM	96 nM	–
O=C(Nc1nc(-c2ccccc2)nc2nn(CCc3ccccc3)cc12)c1cccc(Cl)c1	1050 nM	–	22.3 nM	314 nM	–
COc1ccc(C(=O)Nc2nc(-c3ccccc3)nc3nn(CCc4ccccc4)cc23)cc1	2400 nM	–	45.2 nM	1140 nM	–
COc1ccc(NC(=O)Nc2nc(-c3ccccc3)nc3nn(Cc4ccccc4)cc23)cc1	> 10000 nM	inactive	2.9 nM	> 10000 nM	IC50 [5]: 8.2 nM; IC50 [6]: 1470 nM
O=C(Nc1nc(-c2ccccc2)nc2nn(Cc3ccccc3)cc12)c1ccccc1	53 nM	inactive	3 nM	181 nM	IC50 [5]: 53 nM; IC50 [6]: 272 nM
COc1ccc(NC(=O)Nc2nc(-c3ccccc3)nc3nn(C)cc23)cc1	> 10000 nM	inactive	358 nM	> 10000 nM	–
COc1ccc(C(=O)Nc2ncnc3nn(Cc4ccccc4)cc23)cc1	> 10000 nM	–	> 1000 nM	> 10000 nM	–
COc1ccc(NC(=O)Nc2nc(-c3ccccc3)nc3nn(CCc4ccccc4)cc23)cc1	> 10000 nM	–	> 1000 nM	> 10000 nM	–
Cn1cc2c(N)nc(-c3ccccc3)nc2n1	585 nM	inactive	922 nM	> 10000 nM	–
Cn1cc2c(NC(=O)c3ccccc3)nc(-c3ccccc3)nc2n1	334 nM	inactive	0.6 nM	728 nM	Activity [7]: inactive; IC50 [8]: 0.74 nM; IC50 [5]: 1.9 nM; IC50 [6]: 49.8 nM; IC50 [9]: 0.41 nM; IC50 [10]: 0.17 nM; Activity [11]: inactive; logP [12]: 3.8
Cn1cc2c(NC(=O)c3cccc(Cl)c3)nc(-c3ccccc3)nc2n1	1080 nM	inactive	5.9 nM	886 nM	–
O=C(Nc1cccc(Cl)c1)Nc1nc(-c2ccccc2)nc2nn(CCc3ccccc3)cc12	> 10000 nM	–	> 1000 nM	> 10000 nM	–
Cc1cn2c(NC(=O)c3ccccc3)nc(-c3ccccc3)nc2n1	–	–	–	–	Ki [13]: 350 nM
O=C(Nc1cccc(Cl)c1)Nc1nc(-c2ccccc2)nc2nn(Cc3ccccc3)cc12	> 10000 nM	–	121 nM	> 10000 nM	–
Nc1nc(-c2ccccc2)nc2nn(Cc3ccccc3)cc12	312 nM	inactive	93 nM	121 nM	–
Cn1cc2c(NC(=O)Nc3ccccc3)nc(-c3ccccc3)nc2n1	> 10000 nM	inactive	20.9 nM	> 10000 nM	–
O=C(Nc1nc(-c2ccccc2)nc2nn(CCc3ccccc3)cc12)c1ccccc1	27 nM	–	43.7 nM	227 nM	–
CNC(=O)OC[C@H]1O[C@@H](n2cnc3c(NCc4cccc(I)c4)nc(Cl)nc32)[C@H](O)[C@@H]1O	120 nM	–	–	–	Activity [14]: tde
COc1ccc(C(=O)Nc2nc(-c3ccccc3)nc3nn(Cc4ccccc4)cc23)cc1	> 10000 nM	–	22.1 nM	> 10000 nM	–
O=C(Nc1nc(-c2ccccc2)nc2nn(Cc3ccccc3)cc12)c1cccc(Cl)c1	> 10000 nM	inactive	3.7 nM	> 10000 nM	IC50 [5]: 7.6 nM; IC50 [6]: 1330 nM
O=C(Nc1ncnc2nn(Cc3ccccc3)cc12)c1ccccc1	> 10000 nM	–	> 1000 nM	> 10000 nM	–
Cn1cc2c(NC(=O)Nc3cccc(Cl)c3)nc(-c3ccccc3)nc2n1	922 nM	inactive	29.1 nM	> 10000 nM	–
COc1ccc(C(=O)Nc2nc(-c3ccccc3)nc3nn(C)cc23)cc1	1040 nM	inactive	0.18 nM	3180 nM	IC50 [8]: 0.061 nM; IC50 [5]: 2.4 nM; Activity [15]: inactive; Activity [16]: inactive; IC50 [6]: 53.9 nM; IC50 [9]: 0.057 nM; IC50 [10]: 0.091 nM; logP [12]: 4
O=C(Nc1ccccc1)Nc1nc(-c2ccccc2)nc2nn(Cc3ccccc3)cc12	290 nM	inactive	2.9 nM	> 10000 nM	IC50 [5]: 5.7 nM; IC50 [6]: 1320 nM
O=C(Nc1ncnc2nn(Cc3ccccc3)cc12)c1cccc(Cl)c1	> 10000 nM	–	> 1000 nM	4900 nM	–
